Bioassay records (PubChem)
Sampled rows, rich in hits. Any-hit rate of the full collection: about 1.9%.
Rin1-Abl PPI inh = human Rin1-Abl interaction inhibition; P00519+Q13671; TR-FRET Rin1/Abl binding, biochemical; inhibition, % at 7.35 µM; 0.4% of 360,000 active; in the data active = inhibition above about 5%, passing the limit was not always enough
UHRF1 MBD2 ctr = human UHRF1 methylated DNA binding inhibitors; 0.75% of 370,000 active; Q96T88; UHRF1 binding to methylated oligo, TR-FRET; AID 687016; inhibition, % at 4.4 µM; in the data active = inhibition above about 21%;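 note: UHRF1 SRA domain binding a hemimethylated CpG hairpin DNA probe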
MBD2 DNA inh = inhibitors of human MBD2 binding to methylated oligonucleotide; Q9UBB5; TR-FRET; inhibition, % at 4.4 µM; 0.31% of 370,000 active; in the data active = inhibition above about 13%
Target sequence (Q9UBB5 whole entry, looked up): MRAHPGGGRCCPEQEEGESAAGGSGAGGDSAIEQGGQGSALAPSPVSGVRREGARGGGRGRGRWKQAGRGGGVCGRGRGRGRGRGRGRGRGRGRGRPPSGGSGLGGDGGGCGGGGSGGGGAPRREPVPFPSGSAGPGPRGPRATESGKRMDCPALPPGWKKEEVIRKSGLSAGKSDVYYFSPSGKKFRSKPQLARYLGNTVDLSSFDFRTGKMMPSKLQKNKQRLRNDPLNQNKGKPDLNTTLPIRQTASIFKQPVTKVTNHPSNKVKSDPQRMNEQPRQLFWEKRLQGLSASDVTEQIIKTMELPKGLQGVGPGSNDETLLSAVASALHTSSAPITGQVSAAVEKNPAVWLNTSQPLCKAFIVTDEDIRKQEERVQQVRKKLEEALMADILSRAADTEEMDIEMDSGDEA
TDP2 inh = TDP2 (human) inhibition, absorbance primary screen; 0.34% of 370,000 active; inhibition, % at 12.8 µM; recombinant TDP2, T5PNP hydrolysis, p-nitrophenol absorbance 415 nm;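 active = inhibition above the mean of all tested compounds plus 3 SD, set per campaign, cut at about 25% in these data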
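Assay system: recombinant human TDP2 / Reagent: T5PNP substrate at 5 mM, a TopII-DNA adduct mimic / Measured by: epi absorbance from released p-nitrophenol / Evaluation: % inhibition relative to enzyme-containing and enzyme-free wells / Control set: enzyme-free and DMSO wells / Replicates: each compound tested once, singlicate / Schedule: enzyme reaction with compound for 2 h at 37 °C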
LEDGF integ inh = blocks HIV-1 LEDGF/p75-dependent DNA integration; TR-FRET IN-LEDGF/p75 DNA integration, Eu/Cy5; inhibition, % at 3.7 µM; 0.64% of 370,000 active;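 active = inhibition above the screen-wide mean plus 3 SD, cut at about 13% in these data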;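 note: signal is the Cy5 over europium emission ratio at 671 and 618 nm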
Hits are given with their value; i = inactive; nt = no result shown.

SMILES | Rin1-Abl PPI inh | UHRF1 MBD2 ctr | MBD2 DNA inh | TDP2 inh | LEDGF integ inh
CCCc1nc2ccc(C(=O)OC)cn2c1Cc1ccccc1C(F)(F)F | i | 25 | i | i | i
N/C(=N\OC(=O)/C=C/c1ccc(Br)cc1)c1ccccn1 | i | 23 | i | i | i
NCCC(=O)Nc1ccc(Cl)cc1C(=O)c1ccc[nH]1 | nt | i | i | i | i
CCOc1ccc(NC(=O)C2CC(=O)N(CCc3ccccc3)C2)cc1OC (configuration not stated) | i | 24 | i | i | i
Cc1ccc(NC2CCCN(C(=O)c3cccnc3)C2)cc1C (configuration not stated) | i | i | i | i | i
CC(C)c1nc2oc3c(NCC4CCCO4)ncnc3c2c2c1COC(C)(C)C2 (configuration not stated) | i | i | i | i | i
O=C(Nc1nc2ccccc2s1)c1cc(-c2ccco2)nc2ccccc12 | i | i | i | i | i
CC(=O)N1c2ccccc2C(C)=NCC1C(=O)NC1CCCCC1 (configuration not stated) | nt | i | i | i | i
CCOC(=O)c1cc(-c2ccccc2)nn1CCC#N | i | 43.6 | i | i | i
COc1ccccc1C(=O)NCC(=O)N/N=C/c1ccc([N+](=O)[O-])cc1 | i | 24.7 | i | i | i
COc1cccc(C(=O)Oc2c(Br)cc(Br)cc2/C=N/NC(=O)c2cc(C)[nH]n2)c1 | i | 31 | i | i | i
CC(C)(C)N(NC(=O)Nc1cccc(F)c1)C(=O)c1ccccc1Cl | nt | i | i | i | i
Cc1ccc(C(C)C)cc1OCC(=O)Nc1nnc(C2CC2)s1 | i | 27 | i | i | i
CC1CCCCC1n1c(-c2cccnc2)n[nH]c1=S (configuration not stated) | i | 72 | i | i | i
CCN(CC)S(=O)(=O)c1ccc(NC(=O)c2ccc(Sc3nncn3C)c([N+](=O)[O-])c2)cc1 | i | i | i | i | i
Cc1ccc(N2C(=O)NC3(CCCCC3)C2=O)cc1 | i | 23 | i | i | i
COC(=O)[C@]12C[C@H](CC(=O)N3CCSCC3)C(=O)N(CCC3=CCCCC3)C1=C[C@H](C1CCCC1)O[C@@H]2C | nt | i | i | i | i
CCOc1ccc(CCNC(=O)Cc2ccc(NC3=NC4CS(=O)(=O)CC4S3)cc2)cc1OCC (configuration not stated) | i | i | i | i | i
COCC(=O)Nc1ccc2c(c1)C(=O)N(C)[C@@H]1CC[C@@H](CC(=O)OC)O[C@H]1CO2 | nt | i | i | i | i
Cc1cc(C)cc(-n2nnc(C(=O)NCc3ccccc3)c2N)c1 | i | i | i | i | i
COc1cc2c(c(OC)c1OC)-c1c(cc3c(c1O)OCO3)C[C@@H](C)[C@@H](C)C2 | i | i | i | i | i
O=C(O)c1ccc(N/N=C/c2ccc(-c3ccc(Br)cc3)o2)cc1 | 12 | i | i | i | i
c1ccc(CN2CCN(c3nc(-c4ccccc4)nc4ccccc34)CC2)cc1 | i | 21 | i | i | i
O=C(Nc1ccc(F)cc1)OCc1cn(Cc2ccccc2C(F)(F)F)nn1 | nt | i | i | i | i
COc1ccc(C(=O)NC2CC2)cc1OC1CCN(Cc2ccc(F)cc2Cl)CC1 | i | 29 | i | i | i
SMILES | Rin1-Abl PPI inh | UHRF1 MBD2 ctr | MBD2 DNA inh | TDP2 inh | LEDGF integ inh
O=C(CCCCCCN1C(=O)c2ccccc2C1=O)NC1CCCCC1 | i | i | i | i | i
O=C(CC1Sc2ccccc2NC1=O)NCc1ccc(Cl)cc1 (configuration not stated) | i | 27.7 | i | i | i
COC(=O)c1cc(NC(=O)CN2C(=O)CSC2=O)ccc1Cl | i | 23 | i | i | i
COc1cccc(CNC(=O)CN2C(=O)CSc3ccc(S(=O)(=O)N4CCCCC4)cc32)c1 | i | i | i | i | i
Cc1ccc(S(=O)(=O)N(CC(=O)NN=C2CCN(C)CC2)c2ccc(C(C)C)cc2)cc1 | i | 34 | i | i | i
CCC(C(=O)O)N1C(=O)/C(=C/c2cccn2C)SC1=S (configuration not stated) | i | i | i | i | i
O=C(O)c1cccc(-n2cccc2/C=C2/NC(=O)N(c3cccc(Cl)c3)C2=O)c1 | i | 27 | i | i | i
CCCCC(=O)Nc1nnc(SCC(=O)NC2CCCC2)s1 | i | i | i | i | i
CCOc1cc(NC(=S)NCC2CCCO2)c(OCC)cc1NC(=O)c1ccccc1C (configuration not stated) | i | 47.2 | i | i | i
COc1ccc(CNC(=S)Nc2ccc(S(N)(=O)=O)cc2)cc1 | i | i | i | 43.4 | i
